Sampled rows, rich in hits. Any-hit rate of the full collection: about 10%.
Diaphorase act – diaphorase activation or chemical reduction counter-screen. AID 1229. activation factor at 20 µM. Diaphorase/resazurin coupled assay, resorufin fluorescence, 16 min; hits give high values; 1 = vehicle wells, 0 = NADH-free wells. actives 0.005% (n = 190,000);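 active = diaphorase activity raised at least twofold by the compound at 20 µM; inactive = activation factor below 2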
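Material: Purified diaphorase enzyme from Clostridium kluyveri | Buffer or medium: 50 mM HEPES pH 7.4 with 4.542 mM MgCl2, 0.005% Tween 20 | Times: 16 min enzyme reaction, ambient temperature | Signal: Red resorufin fluorescence at 544/590 nm excitation/emission | Measure: Increased resorufin signal from activators or reducing compounds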
Lmaj promast – inhibitors of Leishmania major promastigote growth | Leishmania major promastigotes, resazurin fluorescence viability | actives 9% (n = 200,000) | inhibition, % at 10 µM; in the data active = inhibition above about 50%;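 note: promastigotes grown with compound for 44 hours at 28 °C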
PMI activator – increases human mannose-6-phosphate isomerase activity | P34949 | purified human PMI, coupled resazurin fluorescence, 20 min; hits give high values; 1 = vehicle control, 0 substrate-free wells | activation factor at 20 µM | actives 0.005% (n = 190,000);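 active = activation factor of 2 or more at 20 µM, relative to plate controls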
Target sequence (P34949 whole entry, looked up): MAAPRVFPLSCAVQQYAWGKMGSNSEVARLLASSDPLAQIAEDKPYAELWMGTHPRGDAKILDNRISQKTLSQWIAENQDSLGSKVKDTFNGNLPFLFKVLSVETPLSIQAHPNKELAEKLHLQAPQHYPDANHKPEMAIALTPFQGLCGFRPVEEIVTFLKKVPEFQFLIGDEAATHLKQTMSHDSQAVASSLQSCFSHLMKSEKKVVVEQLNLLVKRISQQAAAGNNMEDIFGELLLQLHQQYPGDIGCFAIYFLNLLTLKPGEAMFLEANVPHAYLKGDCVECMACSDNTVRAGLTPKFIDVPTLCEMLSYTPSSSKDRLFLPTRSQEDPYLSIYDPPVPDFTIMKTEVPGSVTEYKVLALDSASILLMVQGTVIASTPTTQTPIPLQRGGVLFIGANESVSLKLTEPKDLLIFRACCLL
WT yeast gro inh – growth inhibition of WT yeast, mitochondrial fusion screen; mitochondrial fusion phenotypic screen, WT strain; inhibition, % at 10 µM; actives 2.1% (n = 190,000); in the data active = inhibition above about 58%; tested in S. cerevisiae
PMI act satM6P – PMI (human) activation, high substrate. actives 0.34% (n = 190,000). coupled PMI enzyme assay, resazurin fluorescence, 20 min; hits give high values; 1 = untreated enzyme, 0 = substrate-free blank. P34949. AID 1216. activation factor at 20 µM;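 active = activation factor of 2 or more at 20 µM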
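assay system = human phosphomannose isomerase with PGI, G6PDH, diaphorase coupling enzymes | quantity = 15 ng/mL PMI | incubation = enzyme reaction with compound 20 min at room temperature | medium = HEPES pH 7.4 buffer with MgCl2 and Tween-20 | compound dosing = one concentration, 20 µM, in 1% DMSO | measured by = Diaphorase-driven resazurin-to-resorufin fluorescence, excitation 544, emission 590 nm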
The depositor's hits bear a star.

SMILES	Diaphorase act	Lmaj promast	PMI activator	WT yeast gro inh	PMI act satM6P
COc1ccc(CCn2c(C)cc(C(=O)CSc3nc(N)cc(=O)[nH]3)c2C)cc1	0.8	1.1	0.9	-4.5	1
CCCCOc1ccc(C(=O)N/C(=C\c2ccc(OC)cc2)C(=O)OCc2ccco2)cc1	0.8	96.4*	0.9	21.6	0.9
CCc1c(C)sc(NC(=O)CC#N)c1C#N	0.7	66.3*	0.9	-28.6	1
CCCN1C2CCCC1CC(NC(=O)c1ccccc1)C2 (stereo not drawn)	1	6.5	0.9	7.1	1
CC(C)c1nc(SCC(=O)N2CCCc3ccccc32)c2c(=O)n(C)c(=O)n(C)c2n1	0.7	51.2*	0.9	44.0	0.8
COc1ccccc1/C=N/Nc1nncc2ccccc12	1.1	-3.9	1	-9.5	1
O=c1c2c(-c3ccccc3)csc2nc2c3ccccc3c(NCCN3CCOCC3)nn12	1.1	100.5*	1	17.3	1
C=CCN(CC=C)CCCOc1ccc(Br)cc1Cl	1.1	51.2*	1	25.0	1.1
O=C(CSc1ncc(C(F)(F)F)cc1Cl)N1CCN(S(=O)(=O)c2ccccc2)CC1	0.7	19.6	0.8	21.1	0.8
COc1cccc(N/C=C/c2onc(C)c2[N+](=O)[O-])c1	1	-2.9	1	4.0	1.1
Cc1ccc[n+](CC(=O)c2ccc(-c3ccccc3)cc2)c1	0.8	100.2*	1	6.4	0.8
CCc1ccccc1OCCCCN1CCCC1	0.9	94.5*	0.9	4.3	0.9
Cc1cc(=S)cc(C)n1CCO	0.9	1.9	1.6	-17.5	2.4*
CCN(CC)c1ncnc2c1[nH]c1ccccc12	0.9	60.1*	0.9	0.2	1
C/C(CC(=O)Nc1ccccc1F)=N\NC(=O)Cc1ccc(Cl)cc1	0.9	-1.5	1	-3.5	1
O=C1c2ccccc2C(O)(Cc2ccccc2)N1C1CCCCC1 (stereo not drawn)	0.9	12.2	1.1	15.2	1.3
CC1=C(C(=O)OC2CCCC2)C(c2ccc(C)o2)C2=C(CC(c3cccs3)CC2=O)N1 (stereo not drawn)	0.8	83.4*	0.8	15.5	1
Cc1cnn(C(=S)NCc2ccc(Cl)cc2)c1	0.8	-3.4	0.8	68.0*	0.9
O=CN1CCN(C(=O)c2ccc(-c3nc4ccccc4s3)s2)CC1	1.1	6.4	1.1	3.2	1
COCCn1c(SCC(=O)N2CC(=O)Nc3ccccc32)nc2ccccc2c1=O	1	-6.0	1.1	4.8	1
S=c1[nH]nc(-c2ccccc2)n1/N=C/c1ccc(-c2ccccc2Cl)o1	0.8	9.5	0.9	58.2*	0.9
COC(=O)CC(NC(=O)c1cccs1)c1ccc(OC)c(OC)c1 (stereo not drawn)	0.9	-5.8	1	-6.4	0.9
CCn1c(=O)cc(SCC(=O)N2CCN(c3ccccc3F)CC2)c2ccccc21	0.9	52.6*	0.9	-13.2	0.9
CC1CN(CCCCOc2ccc3ccccc3c2)CC(C)O1 (stereo not drawn)	0.8	90.2*	0.9	20.3	1
Cc1csc2c(=O)[nH]cnc12	0.9	-3.3	1	-7.7	1
SMILES	Diaphorase act	Lmaj promast	PMI activator	WT yeast gro inh	PMI act satM6P
CC(=O)c1cc(C#N)c(N2CCOCC2)nc1C	1	-3.4	1	-15.8	1
CN1CCN(c2nc3ccccc3nc2C(C#N)C(=O)OC2CCCCC2)CC1 (stereo not drawn)	1	89.7*	1	34.5	1
Cc1c([N+](=O)[O-])cc(C(=O)Nc2ccc(Cc3ccncc3)cc2)cc1[N+](=O)[O-]	0.9	98.5*	1	37.9	1
Cc1cc(C)n(C(=O)c2cc3c(s2)CCCC3)n1	0.9	-0.8	0.9	-15.4	0.9
Cc1cc(C)cc(N(CCC(=O)Nc2nnc(C)s2)S(=O)(=O)c2ccc(Cl)cc2)c1	0.8	93.0*	0.9	22.9	1
COc1ccc2cc(C(=O)Nc3ccc(F)cc3)sc(=O)c2c1OC	0.9	-1.9	1	7.1	1.1
C/C(N)=C(/C#N)C(=O)CSc1nc2ccccc2c(=O)n1-c1ccc(C)c(Cl)c1	0.8	-3.6	0.9	6.4	1
